Experimental data taken from publication PMC6753381 (Cell reports, 2019).
Entries after “also recorded” stand apart in the source; their conditions may differ. Structures can show the parent of a compound that is named as a salt. One block for each compound: values may come before it.

Key:
[1] = system: Ca45 2+ uptake in 3T3-L1 adipocytes; assay: Ca45 2+ uptake assay in 3T3-L1 adipocytes; type: cell-based, mouse; conditions: differentiated 3T3-L1 adipocytes, 3 min, pH 7.4, 37°C; ISO 100 nM
Procedure, shortened: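 Differentiated adipocytes were washed twice, 15 min apart, at 37°C in 150 mM NaCl, 5 mM KCl, 2 mM CaCl2 and 10 mM HEPES, pH 7.4. They were then incubated 3 min in Ca-free buffer with 2 μCi 45Ca2+, peptide at several concentrations and isoproterenol 100 nM. Stop with ice-cold Ca-free buffer containing 2 mM EGTA and 1 mM LaCl3, then three washes. Lysis in 0.1% Triton X-100; scintillation counting, cpm/well.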

[2] = system: 3T3-L1 adipocytes; assay: Lipolysis; type: cell-based, mouse; conditions: 1 h pretreatment, ISO 50 nM, no TLQP-21
Procedure, shortened: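 Adipocytes serum-starved 3 h in KRH buffer (HEPES 10 mM, CaCl2 2.2 mM, glucose 5.4 mM) with 1% fatty-acid-free BSA, then treated in KRH with 4% BSA. Inhibitors given as 1 h pretreatment (SKF-96365 dose series; AnC0A4 or KN-62 1 μM) before isoproterenol 50 nM. Medium heat-inactivated 60°C for 20 min. Free glycerol read colorimetrically at 540 nm, normalized to Bradford protein, fold over control.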

[3] = system: [Ca2+]i in 3T3-L1 cells; assay: Fluo-4 intracellular calcium in 3T3-L1 cells; type: cell-based, mouse; conditions: SKF-96365 20 μM; for effect of inhibitor on TLQP-21-induced [Ca2+]i increase: TLQP-21 10 μM
Procedure, shortened: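 Cells plated at 60% confluency on collagen-coated slides. Next day, loaded 30 min in HBSS with 2.5 μM Fluo-4 AM, washed 30 min, imaged live at 20X every second for 3 min. Agents added at 30 s; HBSS negative, ionomycin and UTP positive controls. Per-cell AUC over first 60 s, background-subtracted, basal-normalized, control-normalized, scaled 0–1; 8–50 cells, 2 experiments.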

[4] = molecular target: T1, m*C3aR1 (murinized hC3aR1) (Homo sapiens, UniProt Q16581, C420S/L413V/S400L/V103I/V419M); assay: Tango β-arrestin recruitment assay, murinized hC3aR1; type: cell-based; conditions: ratio of EC50 hC3aR1 / m*C3aR1
T1 sequence (Q16581 1-482 V103I/S400L/L413V/V419M/C420S): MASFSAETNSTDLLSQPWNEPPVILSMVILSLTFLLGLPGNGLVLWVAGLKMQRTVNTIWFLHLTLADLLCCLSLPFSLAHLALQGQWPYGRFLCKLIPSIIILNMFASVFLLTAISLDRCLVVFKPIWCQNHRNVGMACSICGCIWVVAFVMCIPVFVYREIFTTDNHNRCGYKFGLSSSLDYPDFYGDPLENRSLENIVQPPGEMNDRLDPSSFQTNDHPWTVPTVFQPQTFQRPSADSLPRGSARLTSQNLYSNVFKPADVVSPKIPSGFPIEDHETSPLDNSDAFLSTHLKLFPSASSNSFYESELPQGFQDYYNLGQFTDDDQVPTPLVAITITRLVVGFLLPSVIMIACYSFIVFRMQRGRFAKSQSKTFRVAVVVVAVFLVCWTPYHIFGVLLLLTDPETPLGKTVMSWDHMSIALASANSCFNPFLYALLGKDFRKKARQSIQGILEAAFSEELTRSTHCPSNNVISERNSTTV

[5] = system: C3aR1 R161A, R340A and D417A mutants; conditions: R340A, and D417A mutations, ref Sun et al., 1999; cited from earlier work
[6] = system: C3aR1; conditions: cited from earlier work

Compound: CC(C)NCC(O)c1ccc(O)c(O)c1 (centres unmarked) [ISO, Isoproterenol hydrochloride]
Ca45 2+ uptake from the medium [1]: did not increase Ca45^2+ uptake under our experimental conditions and did not potentiate TLQP-21-mediated effects; also recorded: does not modify TLQP-21-induced Ca45^2+ uptake from the medium

Compound: CN([C@@H](Cc1ccc(OS(=O)(=O)c2cccc3cnccc23)cc1)C(=O)N1CCN(c2ccccc2)CC1)S(=O)(=O)c1cccc2cnccc12 [KN-62]
effect of inhibitor on basal or ISO-induced lipolysis [2]: without affecting basal or ISO-induced lipolysis per se

Compound: NC(N)=NCCC[C@H](NC(=O)COCC(c1ccccc1)c1ccccc1)C(=O)O [SB290157]
effect of inhibitor on TLQP-21-induced [Ca2+]i increase [3]: antagonized TLQP-21-mediated calcium influx; also recorded: this effect is antagonized by the C3aR1 antagonist SB290157

Compound: COc1ccc(CCCOC(Cn2ccnc2)c2ccc(OC)cc2)cc1 (centres unmarked) [SKF-96365]
basal fluorescence (Fluo-4) [3]: mild SKF-96365-induced elevation of basal fluorescence | effect of inhibitor on TLQP-21-induced [Ca2+]i increase [3]: TLQP-21-induced increase in [Ca^2+]i, measured by Fluo-4 fluorescence, is blocked; also recorded: blocked the TLQP-21-induced increase in [Ca^2+]i | effect of inhibitor on basal or ISO-induced lipolysis [2]: without affecting basal or ISO-induced lipolysis

Compound: C3a63–77: C3aR1 agonist C3a63–77 (LRRQHARASHLGLAR; C3a anaphylatoxin; UniProt P01024 734-748, looked up, fragment)
increase in β-arrestin potency at m*C3aR1 versus hC3aR1 [4]: 8.5 fold

increase in β-arrestin potency at m*C3aR1 versus hC3aR1 [4]: 8.5 fold
Compound: C3a: 77-amino-acid, full-length C3a; in b45 apparently the C3a63–77 peptide
C3a binding affinity to C3aR1 mutants [5]: complete loss of C3a binding affinity to C3aR1

Compound: HFHHALPPAR
biological activity of modified or truncated peptides ([6]; ref Cero et al., 2014): only retained minimal biological activity

Compound: RRRHFHHALPPAR
biological activity of truncated peptide ([6]; ref Rivolta et al., 2017): retains full biological activity
